These results are taken from ChEMBL document CHEMBL1155553, “Design and synthesis of alpha-ketoamides as cathepsin S inhibitors with potential applications against tumor invasion and angiogenesis” (J Med Chem, 2010).

For data set [1], the target named is T1, Cathepsin S (Homo sapiens, UniProt P25774). Kind of data set: Competitive inhibition of human recombinant cathepsin S expressed in Escherichia coli BL21 (DE3) after 15 mins by Lineweaver-Burke plot analysis.
Target sequence in this assay (P25774 115-331 limits assumed): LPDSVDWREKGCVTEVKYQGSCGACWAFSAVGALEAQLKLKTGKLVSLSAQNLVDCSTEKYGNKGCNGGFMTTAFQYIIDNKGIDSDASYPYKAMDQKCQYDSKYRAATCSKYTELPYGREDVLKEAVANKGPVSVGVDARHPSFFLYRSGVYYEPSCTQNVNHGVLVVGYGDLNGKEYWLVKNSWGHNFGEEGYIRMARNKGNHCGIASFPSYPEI
The target in data set [2] is T1, Cathepsin S. Kind of data set: Inhibition of human recombinant cathepsin S expressed in Escherichia coli BL21 (DE3) after 10 mins by fluorescence assay.
Target sequence in this assay (P25774 whole entry): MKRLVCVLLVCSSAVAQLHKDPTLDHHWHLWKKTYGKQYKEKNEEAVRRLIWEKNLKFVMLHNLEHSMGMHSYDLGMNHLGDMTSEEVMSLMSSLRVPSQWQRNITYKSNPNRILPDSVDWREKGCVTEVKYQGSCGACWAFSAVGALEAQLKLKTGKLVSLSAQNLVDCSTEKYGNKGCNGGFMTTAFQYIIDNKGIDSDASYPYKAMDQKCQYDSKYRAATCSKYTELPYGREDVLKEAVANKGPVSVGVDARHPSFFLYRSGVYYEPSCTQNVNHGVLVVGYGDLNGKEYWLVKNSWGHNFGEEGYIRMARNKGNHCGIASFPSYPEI
Data set [3] concerns the target Cathepsin B (Homo sapiens) (UniProt P07858). Kind of data set: Inhibition of cathepsin B assessed as proteolytic activity at 40 nM by fluorimetric assay. Set-up: Activity: scale not given: the % may be the effect or the level left.
Data set [4] is described as follows: Antiinvasive activity in human CL1-5 cells assessed as cellular migration after 24 hrs by fluorescence assay relative to control. Also on record: concentration or dose not given beside the values. The format is functional.
Data set [5] concerns HUVEC. Kind of data set: Antiinvasive activity in VEGF-stimulated HUVEC assessed as cellular migration after 24 hrs by fluorescence assay relative to control. The format is functional, Homo sapiens. Also on record: concentration or dose not given beside the values.
Data set [6] deals with Procathepsin L (Homo sapiens) (UniProt P07711). Kind of data set: Inhibition of cathepsin L assessed as proteolytic activity at 40 nM by fluorimetric assay. Set-up: Activity: scale not given: the % may be the effect or the level left.
Procathepsin L (Homo sapiens), sequence (P07711 114-333 limits assumed): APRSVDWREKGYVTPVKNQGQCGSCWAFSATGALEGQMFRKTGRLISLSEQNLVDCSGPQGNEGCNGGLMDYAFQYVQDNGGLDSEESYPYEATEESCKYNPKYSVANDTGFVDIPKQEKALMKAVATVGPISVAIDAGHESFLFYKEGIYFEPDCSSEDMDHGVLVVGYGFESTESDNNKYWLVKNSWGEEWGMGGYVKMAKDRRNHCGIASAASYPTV
The nature of data set [7]: Cytotoxicity against human CL1-5 cells by MTT assay. The format is cell-based. The method in brief:
(§1)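 Overall cytotoxicity measured by MTT proliferation assay, compounds tested at concentrations up to 50 μM.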
For orientation: Formazan colour is commonly taken as a measure of viable cells.

The test system of data set [8] is HUVEC. Kind of data set: Cytotoxicity against HUVEC by MTT assay. The format is cell-based. To be noted: Homo sapiens. The procedure, abridged: as §1
The nature of data set [9]: Antiinvasive activity in human CL1-5 cells assessed as cellular invasion after 24 hrs by fluorescence assay. The format is functional. The procedure, abridged: (§2)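 CL1-5 lung adenocarcinoma cells (2 × 10⁵ per well) treated with compound; control wells received DMSO (10 μL) in medium (2 mL). Cell traversal/invasion expressed as percent of DMSO control (set 100%); mean ± SD from hexaplicate experiments.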

The nature of data set [10]: Antiinvasive activity in human CL1-5 cells after 24 hrs by fluorescence assay. The format is functional. The procedure, abridged:
as §2

Data set [11] relates to HUVEC. Kind of data set: Antiangiogenic activity in VEGF-stimulated HUVEC assessed as capillary tube formation after 16 hrs by photographic analysis. The format is functional, Homo sapiens. The procedure, abridged:
(§3)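 HUVEC plated on Matrigel-coated wells, treated with α-ketoamide in presence of VEGF (20 ng/mL); after 16 h incubation cultures photographed and capillary tubes (branch points) counted under microscope at 100× magnification. Tube formation expressed relative to DMSO control; mean ± SD from three separate experiments.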

Data set [12] can be described thus: Cytotoxicity against HUVEC assessed as maximal tolerated dose by MTT assay. To be noted: human, read-out: MTD. The format is cell-based. The method in brief: (§4)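 MTT proliferation read-out for overall cytotoxicity of the α-ketoamides. Compounds were tested at concentrations up to 50 μM. Both cell types express high levels of Cat S.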
Data set [13] can be described thus: Cytotoxicity against human CL1-5 cells assessed as maximal tolerated dose by MTT assay. To be noted: read-out: MTD. The format is cell-based. The method in brief: as §4
In data set [14] the target is T1, Cathepsin S. Kind of data set: Inhibition of cathepsin S-mediated cleavage of fibronectin by cell-based ECM degradation assay.
Target sequence in this assay (P25774 115-331 limits assumed): as the sequence (P25774 115-331 limits assumed) above
The subject of data set [15] is HUVEC. Kind of data set: Antiangiogenic activity in VEGF-stimulated HUVEC assessed as inhibition of capillary tube formation after 16 hrs by photographic analysis. The format is functional, Homo sapiens. Set-up: scale not given: the % may be the effect or the level left. The procedure, abridged: as §3

pIC50: −log10 of the molar value. Calls of active or inactive are those of the source. The calls are words filed in the database; no cut-off is given here.

As to `CCOC(=O)CNC(=O)C(=O)C(COCc1ccccc1)NC(=O)[C@H](CC1CCCCC1)NC(=O)N1CCOCC1` (some centres not stated), the inhibition result on Cathepsin S [1] is “Active”. The results for the negative-log IC50 (pIC50) (on Cathepsin S [2]; in data set [7]; in the data set with HUVEC [8]) were 8.36, < 4.30 and < 4.30, respectively. Besides, the Activity worked out at 102% in [3], 51% in [4], 87% in the data set with HUVEC [5] and 3.2% in data set [6].

For `CCOC(=O)CNC(=O)C(=O)[C@H](COCc1ccccc1)NC(=O)[C@H](CC(C)C)NC(=O)c1cccc2c1C(=O)c1ccccc1-2`, the Activity in data set [9] was determined as 32%; in data set [10] it was 68%; in the data set with HUVEC [11], 88%; in data set [4], 50%; with HUVEC [5] it was 55%; in the data set on HUVEC [15], 32%. Moreover, the pIC50 on Cathepsin S [2] was 8.06; in data set [7], 4.64; in the data set on HUVEC [8], 4.52. Also, the MNTC in [12] and in data set [13] was 10 µM in each case. Further, the inhibition entry on Cathepsin S [14] was “Dose-dependent effect”.

As for `CCOC(=O)CNC(=O)C(=O)[C@H](COCc1ccccc1)NC(=O)[C@H](CC1CCCCC1)NC(=O)C(=O)c1cccs1`, the Activity in data set [9] came to 18%; in [10], 82%; in the data set on HUVEC [11], 64%; in data set [4], 56%; in the data set with HUVEC [5], 57%; in the data set on HUVEC [15], 36%. For the same molecule, the negative-log IC50 (pIC50) is 8.18 at Cathepsin S [2], < 4.30 in data set [7] and 4.44 in the data set on HUVEC [8]. For the same molecule, the MNTC in data set [12] and in [13] was 10 µM in each case. The inhibition result on Cathepsin S [14] was “Dose-dependent effect”.

A word on the pIC50: it is the negative decadic logarithm of the IC50, by convention in mol/L.
